hERG protect: hERG rescue from dofetilide block, primary screen, cell-based, CHO-hERG, FluxOR thallium flux, dofetilide IC70 | Voltage-gated inwardly rectifying potassium channel KCNH2 (Homo sapiens), Q12809 | dofetilide IC70 present | activation (rescue from dofetilide block), less the hit threshold, % at 10 µM | actives 0.51% (n = 310,000) | AID 1511, 2009;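 active = activation above the mean of controls blocked by dofetilide plus 5 SD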;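 also: thallium influx through hERG after potassium depolarization seen as dye fluorescence rise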
KCNQ1 act: potentiators or activators of KCNQ1 channel, primary screen, cell-based, thallium flux, high-throughput; B-score at 10 µM; CHO-K1 KCNQ1, thallium flux FluxOR fluorescence; active compounds read high; actives 0.35% (n = 310,000); Potassium voltage-gated channel subfamily KQT member 1 (Homo sapiens), P51787;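 active = fluorescence ratio B-score, a plate-corrected score, at least three library SD, with initial intensity B-score within 5 SD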
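Schedule – 37 °C overnight plating, 90-min dark dye load, 20-min compound pretreatment · System – stable KCNQ1 CHO-K1 line · Probe or stimulus – thallium- and potassium-containing depolarizing buffer · Measured by – kinetic FluxOR fluorescence, 10 s baseline plus 110 s post-stimulus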
KCNK3 block: human KCNK3 channel inhibitors, primary screen, CHO cells, FluxOR thallium flux, B-score; Potassium channel subfamily K member 3 (Homo sapiens), O14649; FluxOR fluorescence; active compounds read low; B-score at 10 µM; actives 0.84% (n = 340,000); AID 602410, 2012;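 active = B-score under library mean minus 4 SD, starting fluorescence ratio at most library mean plus 5 SD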;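 also: more negative B-score means stronger inhibition of thallium flux through KCNK3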
KCNQ1 block: inhibitors of human KCNQ1 channel, primary screen, cell-based, thallium flux, high-throughput. AID 2642, 2010. B-score at 10 µM. actives 1.3% (n = 310,000). Potassium voltage-gated channel subfamily KQT member 1 (Homo sapiens), P51787. CHO-K1 KCNQ1, FluxOR thallium flux fluorescence; active compounds read high;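 active = compounds whose thallium flux B-score, printed positive for inhibition, exceeds three library SD while starting fluorescence stays within three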;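 also: channel opened by potassium depolarization with thallium stimulus after 20 min compound exposure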
KCNK9 block: KCNK9 potassium channel inhibitors, primary screen, HEK293 cells, thallium flux. FluxOR thallium flux fluorescence; active compounds read low. B-score at 10 µM. actives 1.2% (n = 310,000). AID 488922, 2010;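 active = ratio B-score over 3 SD below the library mean, with starting fluorescence within 5 SD of its mean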;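 also: negative B-score means less thallium flux so channel inhibition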
Cl transport mod: KCC2 cotransporter modulators, thallium flux, primary screen, cell-based, HEK293 KCC2, FluoZin-2 fluorescence, MLSMR; KCC2 cells, thallium flux FluoZin-2 fluorescence; AID 1456, 2008; actives 2.2% (n = 190,000); B-score of Tl+ flux slope (higher = more flux/activation; lower = inhibition) at 10 µM;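 active = thallium flux slope and its plate-corrected score both differing from the plate sample mean at a set confidence after two filtering rounds, in either direction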;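 also: slope of fluorescence scaled to starting intensity during 10 to 20 s after thallium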
Target sequence (Q9H2X9 whole entry, looked up): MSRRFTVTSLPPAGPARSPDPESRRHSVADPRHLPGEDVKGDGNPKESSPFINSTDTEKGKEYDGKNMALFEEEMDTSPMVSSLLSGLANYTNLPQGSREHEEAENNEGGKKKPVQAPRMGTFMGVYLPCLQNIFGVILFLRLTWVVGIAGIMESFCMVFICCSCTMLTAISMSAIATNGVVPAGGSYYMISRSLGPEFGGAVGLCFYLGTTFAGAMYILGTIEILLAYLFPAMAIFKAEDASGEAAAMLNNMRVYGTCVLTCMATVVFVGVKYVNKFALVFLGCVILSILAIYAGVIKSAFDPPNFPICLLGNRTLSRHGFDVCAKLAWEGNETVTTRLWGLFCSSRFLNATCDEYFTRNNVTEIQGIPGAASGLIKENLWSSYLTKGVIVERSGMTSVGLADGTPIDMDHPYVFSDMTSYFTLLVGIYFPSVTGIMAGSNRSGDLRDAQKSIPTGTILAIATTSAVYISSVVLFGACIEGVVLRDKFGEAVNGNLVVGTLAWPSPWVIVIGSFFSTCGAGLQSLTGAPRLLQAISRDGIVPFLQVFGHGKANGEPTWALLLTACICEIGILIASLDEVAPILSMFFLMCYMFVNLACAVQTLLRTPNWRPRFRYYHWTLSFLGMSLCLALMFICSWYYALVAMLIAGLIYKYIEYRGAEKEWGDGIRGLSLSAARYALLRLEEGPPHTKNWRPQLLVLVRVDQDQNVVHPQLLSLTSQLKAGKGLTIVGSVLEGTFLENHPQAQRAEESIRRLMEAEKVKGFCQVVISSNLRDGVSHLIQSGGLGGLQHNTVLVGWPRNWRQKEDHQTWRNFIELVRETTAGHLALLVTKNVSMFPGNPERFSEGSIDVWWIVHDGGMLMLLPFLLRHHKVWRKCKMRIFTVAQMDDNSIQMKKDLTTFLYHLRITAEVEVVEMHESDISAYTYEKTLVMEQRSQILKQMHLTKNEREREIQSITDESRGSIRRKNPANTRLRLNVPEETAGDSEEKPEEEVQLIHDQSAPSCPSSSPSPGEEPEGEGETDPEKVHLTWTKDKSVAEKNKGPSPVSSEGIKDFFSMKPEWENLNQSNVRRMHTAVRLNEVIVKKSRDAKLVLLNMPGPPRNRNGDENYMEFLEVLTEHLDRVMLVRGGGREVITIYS
KCNQ1 inh valid: KCNQ1 potassium channel inhibitors, confirmation, cell-based, Tl flux, duplicate; shares compounds with KCNQ1 block; KCNQ1 cell line, FluxOR thallium flux fluorescence; inhibition, % at 10 µM; actives 93% (n = 1,600);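 active = primary screen active, with duplicate mean exceeding buffer control mean plus 3 SD of buffer wells, cut at about 28% in these data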;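 also: 0% = buffer control ratio and 100% = XE991 inhibitor control ratio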
CHO KCNQ1 ctr: thallium flux effects in parental CHO cells, counter-screen for KCNQ1 inhibitor project, cell-based, Tl flux. fluorescence ratio (Tl flux) at 10 µM. actives 21% (n = 1,600). shares compounds with KCNQ1 block. parental CHO-K1, FluxOR thallium flux fluorescence ratio; active compounds read low; zero means no signal rise above baseline;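 active = mean of duplicate thallium-flux fluorescence ratios in parental host cells more than 5 SD below the buffer control mean, cut at about 0.38 in these data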;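 also: ratio is peak minus minimum fluorescence divided by baseline fluorescence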
KCNQ1 ephys val: KCNQ1 channel inhibitors, confirmation, orthogonal assay, cell-based, automated electrophysiology; shares compounds with KCNQ1 block; KCNQ1-CHO cells, automated patch clamp current; calls only at 10 µM; actives 20% (n = 490); AID 624120, 2012;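 active = KCNQ1 current drop exceeding 3 SD of negative control wells, seen in both duplicate runs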;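 also: steady state current during a 2 s step from -80 to +40 mV; negative values mean current inhibition and positive values mean potentiation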
KCNQ2 inh: KCNQ2 channel inhibition, selectivity assay for KCNQ1 inhibitor project, cell-based; shares compounds with KCNQ1 block; KCNQ2 cells, FluxOR thallium flux fluorescence; inhibition, % at 10 µM; actives 71% (n = 1,600); AID 651746, 2012;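 active = mean percent inhibition of the KCNQ2 thallium signal more than 5 SD above the buffer-only control wells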;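 also: KCNQ2 expressed in CHO cells; 0% = buffer control wells and 100% = XE-991 inhibitor control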
KCNQ1-KCNE1 inh: KCNQ1/KCNE1 channel inhibition, selectivity assay for KCNQ1 inhibitor project, CHO-K1 cells, thallium flux, FluxOR; shares compounds with KCNQ1 block; inhibition, % at 10 µM; actives 77% (n = 1,600); FluxOR thallium flux fluorescence;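 active = mean percent inhibition of duplicate wells above the buffer-only control mean plus 3 SD of those controls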;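 also: 0% = buffer only wells and 100% = XE-991 inhibitor control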
KCNK9 block conf: KCNK9 potassium channel inhibitors, confirmation, HEK293 cells, thallium flux, duplicate; inhibition, % at 10 µM; shares compounds with KCNK9 block; FluxOR thallium flux fluorescence; actives 43% (n = 4,900);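 active = thallium signal inhibited by more than 5 SD of the compound-free buffer control wells, on both duplicate plates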;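 also: 0% = assay buffer control wells without compound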
Kir21 sel: mouse Kir2.1 channel inhibition, confirmation, selectivity assay for KCNK9 modulator project, cell-based, HEK293, thallium flux. actives 4% (n = 4,900). shares compounds with KCNK9 block. AID 492993, 2010. Kir2.1 cells, FluxOR thallium flux fluorescence. inhibition, % at 10 µM;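 active = thallium signal drop more than 5 SD beyond the mean of the no-compound control wells, seen in both duplicate plates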;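 also: signal is fluorescence rise after thallium addition divided by baseline fluorescence; plate controls were assay buffer only for no effect and full block by chlorpromazine control for full effect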
HEK293 Tl ctr: thallium flux in non-induced HEK293 cells, confirmation, counter-screen for KCNK9 inhibitor project, cell-based, second counter screen, non-induced KCNK9-HEK293; shares compounds with KCNK9 block; FluxOR thallium flux; inhibition, % at 10 µM; actives 40% (n = 4,900);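 active = thallium signal drop beyond 5 SD of the untreated control mean, on both duplicate plates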;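 also: plate controls were buffer only IC0 wells for no effect and SID17386958 at its maximal inhibitory level for full effect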
* marks the source's active call; other numbers are inactive results; i = inactive; . = no result given; + = active, no number. The list is not random: actives were taken first. Their share in the collection is about 4.1%.

SMILES	hERG protect	KCNQ1 act	KCNK3 block	KCNQ1 block	KCNK9 block	Cl transport mod	KCNQ1 inh valid	CHO KCNQ1 ctr	KCNQ2 inh	KCNQ1-KCNE1 inh	KCNK9 block conf	Kir21 sel	HEK293 Tl ctr	others
O=C1c2[nH]nc(-c3ccccc3O)c2C(c2ccccc2F)N1Cc1ccco1 (stereo not drawn)	-16	i	-9.1*	9*	-15*	.	126*	0.41	78%*	116%*	73%*	i	33%*
CCOc1ccc(NS(=O)(=O)c2ccc(C(=O)N(C)Cc3cccc(OC)c3OC)cc2)cc1	-12	i	i	i	i	.	.	.	.	.	i	i	i
CC(C)CC(C(=O)Nc1oc(-c2ccco2)c(-c2ccco2)c1C#N)N1C(=O)c2ccccc2C1=O (stereo not drawn)	3	i	-11*	9*	-11*	0.016	112*	0.42	88%*	65%*	72%*	i	26%*	KCNQ1 ephys val=i
O=C(NCc1ccccc1)c1cccc(COc2ccc3c(c2)CCC3)c1	-8	i	i	7*	i	-0.077	98*	0.39	112%*	139%*	i	i	i	KCNQ1 ephys val=+
Cc1cccc(N2CCN(C(=O)COc3ccc4c(c3)CCC4)CC2)c1C	-10	i	i	6*	i	-0.16	102*	0.46	100%*	109%*	i	i	i	KCNQ1 ephys val=i
CC(NC(=O)Cn1cc2c(n1)CCCCC2)c1ccccc1 (stereo not drawn)	-7	i	i	i	i	-0.33	.	.	.	.	.	.	.
Cc1nn(CCc2nn[nH]n2)c2nc(-c3ccc(Br)cc3)cc(C(F)(F)F)c12	-6	i	i	8*	i	.	76*	0.38*	101%*	59%*	i	i	i
COc1ccc(CN2CCN(CCSc3ccc(C)cc3)CC2)c(OC)c1OC	-2	i	i	i	i	.	.	.	.	.	i	i	i
N#CC1=C(N)OC2=C(C(=O)CCC2)C1c1cccs1 (stereo not drawn)	-4	i	i	i	i	-1.4	.	.	.	.	.	.	.
CN(Cc1ccccc1)C(=O)COc1cc(=O)n(C)c2ccccc12	0	i	i	i	i	-0.16	.	.	.	.	.	.	.
CCCCC(=O)NNC(=S)NC(=O)c1ccc([N+](=O)[O-])cc1	-9	i	i	i	i	2.4	.	.	.	.	.	.	.
CCOC(=O)c1ccc(N2C(=O)c3n[nH]c(C)c3C2c2ccccc2)cc1 (stereo not drawn)	-3	i	i	i	i	0.15	.	.	.	.	.	.	.
COc1ccc(C(=O)C2CCCN(C(=O)c3n[nH]c4c3CCCC4)C2)cc1OC (stereo not drawn)	-11	i	i	i	i	-0.88	.	.	.	.	.	.	.
CCCCn1c(/N=C/c2ccc(N(C)C)cc2)nc2ccccc21	-9	i	-11*	11*	-12*	-0.77	170*	0.3*	135%*	94%*	30%*	i	55%*
O=C1CSC(c2cn(-c3ccccc3)nc2-c2ccccc2)N1Cc1ccco1 (stereo not drawn)	-12	i	i	10*	i	0.14	134*	0.42	108%*	189%*	.	.	.	KCNQ1 ephys val=i
COC(=O)CSC1=NS(=O)(=O)c2ccccc21	-31	i	i	8*	i	-0.026	100*	0.38*	98%*	141%*	.	.	.
C/C(O)=c1/ccc2cccc3nc(C)nc1c23	-28	i	i	8*	i	i	117*	0.25*	i	i	.	.	.
Cc1cc(C)n(Cc2ccc(Cl)cc2Cl)c(=O)c1S(=O)(=O)c1ccccc1	-15	i	i	8*	-12*	.	81*	0.46	81%*	102%*	56%*	i	42%*
CC1(C)Cc2c(C#N)c(N3CCN(C(=O)c4ccccc4)CC3)nc(Cc3ccccc3)c2CO1	-9	i	i	10*	i	0.23	106*	0.4	111%*	128%*	i	i	i	KCNQ1 ephys val=i
Cc1cc(C)c(C(=O)N2CCCC(N3CCN(c4cccc(C(F)(F)F)c4)CC3)C2)o1 (stereo not drawn)	-16	i	i	i	i	.	.	.	.	.	.	.	.
